In ChEMBL document CHEMBL4014310, “Selective IKur Inhibitors for the Potential Treatment of Atrial Fibrillation: Optimization of the Phenyl Quinazoline Series Leading to Clinical Candidate 5-[5-Phenyl-4-(pyridin-2-ylmethylamino)quinazolin-2-yl]pyridine-3-sulfonamide” (J Med Chem, 2017):

How the values were obtained:
[1] = Ratio of drug level in Sprague-Dawley rat brain to plasma at 3 mg/kg, iv administered as 10 mins infusion by LC-MS/MS analysis; type: ADME, organism-based; settings: brain and plasma, read-out: BPR
[2] = target: T1, Potassium voltage-gated channel subfamily A member 5 (Homo sapiens, UniProt P22460); settings: at 0.3 µM
[3] = Stability in human liver microsomes assessed as compound remaining in presence of NADPH after 10 mins; type: ADME, microsome; settings: read-out: Stability
[4] = target: T2, Voltage-gated inwardly rectifying potassium channel KCNH2 (Homo sapiens, UniProt Q12809); assay: Inhibition of human ERG expressed in HEK293 cells by patch clamp method; type: cell-based
[5] = target: T1, Potassium voltage-gated channel subfamily A member 5; assay: Inhibition of recombinant human Kv1.5 expressed in mouse L929 cells by patch clamp assay; type: cell-based
Outline: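 Whole-cell patch clamp of IKur current in mouse L-929 cells transfected with human KV1.5 and stably expressing the channel.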

[6] = Protein binding in human plasma; type: ADME, cell-free; settings: read-out: PPB
[7] = Protein binding in rat plasma; type: ADME, cell-free; settings: read-out: PPB
Plasma = assay: Drug uptake in monkey famotidine model plasma; type: ADME, cell-free, Macaca mulatta; settings: rhesus monkey
[8] = Solubility of the compound in pH 1 to 8 solution using crystalline form; type: physicochemical
[9] = Prodrug conversion in monkey famotidine model assessed as 5-[5-phenyl-4-(pyridin-2-ylmethylamino)-quinazolin-2-yl]pyridine-3-sulfonamide formation in intestinal brush border; type: ADME, Macaca mulatta; settings: rhesus monkey, in vivo
hERG (KCNH2) [10] = target: T3, hERG (KCNH2) (Homo sapiens, UniProt Q12809); assay: Inhibition of human ERG expressed in HEK293 cells at 1 uM by patch clamp method relative to control; type: cell-based; settings: HEK293 cells expressing human ERG
[11] = Solubility of the compound in ethanol/propylene glycol/PEG-400; type: physicochemical
[12] = target: T2, Voltage-gated inwardly rectifying potassium channel KCNH2; assay: Inhibition of human ERG expressed in HEK293 cells by flux assay
hERG (KCNH2) [13] = target: T3, hERG (KCNH2); assay: Inhibition of human ERG expressed in HEK293 cells at 10 uM by patch clamp method relative to control; type: cell-based; settings: HEK293 cells expressing human ERG

T2 sequence (Q12809 whole entry): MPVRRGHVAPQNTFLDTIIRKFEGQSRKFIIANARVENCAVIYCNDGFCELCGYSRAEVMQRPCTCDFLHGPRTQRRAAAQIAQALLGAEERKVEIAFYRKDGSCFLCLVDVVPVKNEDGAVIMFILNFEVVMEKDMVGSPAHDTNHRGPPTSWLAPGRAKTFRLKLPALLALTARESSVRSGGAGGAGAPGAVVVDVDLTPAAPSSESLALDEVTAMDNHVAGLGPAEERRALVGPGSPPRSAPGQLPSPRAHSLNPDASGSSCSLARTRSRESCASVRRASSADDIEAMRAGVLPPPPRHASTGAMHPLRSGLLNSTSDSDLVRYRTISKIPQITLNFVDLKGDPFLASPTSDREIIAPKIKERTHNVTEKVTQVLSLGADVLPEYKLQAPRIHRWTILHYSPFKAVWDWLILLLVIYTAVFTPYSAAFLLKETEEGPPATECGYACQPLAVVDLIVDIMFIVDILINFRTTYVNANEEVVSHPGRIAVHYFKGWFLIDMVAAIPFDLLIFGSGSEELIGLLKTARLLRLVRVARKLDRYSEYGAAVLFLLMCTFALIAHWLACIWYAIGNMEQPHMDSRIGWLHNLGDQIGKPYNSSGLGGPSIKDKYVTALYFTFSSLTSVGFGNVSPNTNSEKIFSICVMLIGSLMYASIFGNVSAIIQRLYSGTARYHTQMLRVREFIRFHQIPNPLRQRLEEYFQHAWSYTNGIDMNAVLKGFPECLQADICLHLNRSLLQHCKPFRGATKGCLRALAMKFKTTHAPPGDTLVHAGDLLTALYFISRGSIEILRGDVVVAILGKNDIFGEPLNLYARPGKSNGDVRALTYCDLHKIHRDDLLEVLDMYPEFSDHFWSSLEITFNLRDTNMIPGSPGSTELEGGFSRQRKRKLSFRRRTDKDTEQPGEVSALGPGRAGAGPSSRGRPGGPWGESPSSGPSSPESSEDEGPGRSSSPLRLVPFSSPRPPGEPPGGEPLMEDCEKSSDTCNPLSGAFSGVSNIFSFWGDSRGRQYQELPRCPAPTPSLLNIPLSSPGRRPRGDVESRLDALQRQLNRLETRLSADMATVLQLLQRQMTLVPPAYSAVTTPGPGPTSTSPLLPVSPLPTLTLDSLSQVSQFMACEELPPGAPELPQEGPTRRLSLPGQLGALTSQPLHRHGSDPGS
T1 sequence (P22460 whole entry): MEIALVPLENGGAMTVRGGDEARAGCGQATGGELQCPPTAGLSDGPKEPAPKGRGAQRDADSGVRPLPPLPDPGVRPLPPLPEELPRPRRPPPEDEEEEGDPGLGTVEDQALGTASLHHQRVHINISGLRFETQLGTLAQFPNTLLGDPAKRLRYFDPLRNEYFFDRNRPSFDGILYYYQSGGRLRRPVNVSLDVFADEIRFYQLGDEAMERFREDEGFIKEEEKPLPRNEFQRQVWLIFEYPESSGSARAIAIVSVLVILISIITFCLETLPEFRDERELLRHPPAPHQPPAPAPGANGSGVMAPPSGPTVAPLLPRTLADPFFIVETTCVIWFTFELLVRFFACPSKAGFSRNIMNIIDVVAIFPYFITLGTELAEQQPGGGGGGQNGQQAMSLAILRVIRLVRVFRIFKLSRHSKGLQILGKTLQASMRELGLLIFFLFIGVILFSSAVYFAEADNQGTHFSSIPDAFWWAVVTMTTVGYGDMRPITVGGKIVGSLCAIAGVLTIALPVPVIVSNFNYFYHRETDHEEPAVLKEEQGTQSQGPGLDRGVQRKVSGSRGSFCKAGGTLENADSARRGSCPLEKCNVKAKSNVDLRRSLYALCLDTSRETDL
T3 sequence (Q12809 whole entry): as the sequence (Q12809 whole entry) above

| SMILES | Kp at 10 min [1] | inhibition [2] | fraction unbound [6] | fraction unbound [7] | other results |
| --- | --- | --- | --- | --- | --- |
| NS(=O)(=O)c1ccc(CCNc2nc(Cl)nc3cccc(-c4ccccc4)c23)cc1 | 0.6 | 73% | – | – | remaining at 10 min [3]: 68% |
| CC(=O)Nc1cncc(-c2nc(NCc3ccccn3)c3c(-c4ccccc4)cccc3n2)c1 | 0.08 | – | < 0.005 | < 0.005 | IC50 [4]: 2000 nM; IC50 [5]: 100 nM |
| O=P(O)(O)NS(=O)(=O)c1cncc(-c2nc(NCc3ccccn3)c3c(-c4ccccc4)cccc3n2)c1 | – | – | – | – | Drug uptake (Plasma): Not Active; solubility [8]: Soluble; Drug metabolism [9]: Metabolite_Detected |
| O=C(NCC(F)(F)F)c1ccc(-c2cccc3nc(-c4cncnc4)nc(NCc4ccccn4)c23)cc1 | 0.3 | 2% | < 0.005 | < 0.005 | IC50 [4]: 4900 nM |
| NC(=O)c1cncc(-c2nc(NCc3ccccn3)c3c(-c4ccccc4)cccc3n2)c1 | 0.3 | 89% | < 0.005 | < 0.005 | inhibition at 1 µM (hERG (KCNH2) [10]): 26% |
| NC(=O)Nc1ccc(-c2nc(NCc3ccccn3)c3c(-c4ccccc4)cccc3n2)cn1 | 1 | 79% | < 0.005 | < 0.005 | – |
| NC(=O)c1ccc(-c2nc(NCc3ccccn3)c3c(-c4ccccc4)cccc3n2)cn1 | 3 | – | < 0.01 | < 0.01 | IC50 [4]: 4600 nM; IC50 [5]: 100 nM |
| NS(=O)(=O)c1ccncc1-c1nc(NCc2ccccn2)c2c(-c3ccccc3)cccc2n1 | – | 48% | – | – | – |
| NC(=O)Nc1cncc(-c2nc(NCc3ccccn3)c3c(-c4ccccc4)cccc3n2)c1 | 0.04 | 91% | < 0.005 | < 0.005 | solubility [11]: Insoluble |
| COc1ncc(-c2nc(NCc3ccccn3)c3c(-c4ccccc4)cccc3n2)cn1 | 2.5 | – | – | – | – |
| NS(=O)(=O)Nc1cncc(-c2nc(NCc3ccccn3)c3c(-c4ccccc4)cccc3n2)c1 | 0.04 | 99% | < 0.005 | < 0.005 | IC50 [4]: 800 nM; solubility [11]: Insoluble |
| NC(=O)c1ccc(-c2cccc3nc(-c4cncnc4)nc(NCc4ccccn4)c23)cc1 | 0.2 | – | < 0.01 | < 0.01 | IC50 [4]: 1300 nM |
| c1ccc(CNc2nc(-c3cncnc3)nc3cccc(-c4cccc(N5CCOCC5)c4)c23)nc1 | 0.3 | 50% | – | – | – |
| NS(=O)(=O)c1ccc(CCNc2nc(-c3cncnc3)nc3cccc(-c4ccccc4)c23)cc1 | – | 15% | – | – | IC50 [12]: 5600 nM |
| NS(=O)(=O)c1cccc(-c2nc(NCc3ccccn3)c3c(-c4ccccc4)cccc3n2)n1 | – | 87% | – | – | – |
| O=c1ccc(-c2nc(NCc3ccccn3)c3c(-c4ccccc4)cccc3n2)c[nH]1 | 1 | – | – | – | IC50 [4]: 500 nM |
| NS(=O)(=O)c1ccc(-c2nc(NCc3ccccn3)c3c(-c4ccccc4)cccc3n2)cn1 | 0.4 | 92% | < 0.005 | < 0.005 | – |
| O=S(=O)(c1cccc(Nc2nc(Cl)nc3cccc(-c4ccccc4)c23)c1)N1CCOCC1 | 3 | – | – | – | IC50 [5]: 210 nM |
| CS(=O)(=O)Nc1cncc(-c2nc(NCc3ccccn3)c3c(-c4ccccc4)cccc3n2)c1 | 0.07 | 87% | < 0.005 | < 0.005 | inhibition at 10 µM (hERG (KCNH2) [13]): 94% |
| CN(C)c1ccc(-c2cccc3nc(-c4cncnc4)nc(NCc4ccccn4)c23)cc1 | – | – | – | – | IC50 [5]: 330 nM; IC50 [12]: > 80000 nM; remaining at 10 min [3]: < 3% |
| N#Cc1ncc(-c2nc(NCc3ccccn3)c3c(-c4ccccc4)cccc3n2)cn1 | 3 | 64% | – | – | – |
| c1ccc(-c2cccc3nc(-c4cncnc4)nc(NCc4ccccn4)c23)cc1 | 2.8 | – | – | – | – |
| CC(=O)Nc1ccc(-c2nc(NCc3ccccn3)c3c(-c4ccccc4)cccc3n2)cn1 | 2 | 80% | < 0.005 | < 0.005 | – |
| Nc1ncc(-c2nc(NCc3ccccn3)c3c(-c4ccccc4)cccc3n2)cn1 | 3 | 95% | < 0.005 | < 0.005 | IC50 [4]: 80000 nM |
| O=S(=O)(c1cccc(Nc2nc(-c3cncnc3)nc3cccc(-c4ccccc4)c23)c1)N1CCOCC1 | 2.4 | – | < 0.005 | < 0.005 | IC50 [5]: 80 nM |
